Where two headings read alike, the source gives them in different places. Numbered stars: 1 amine (or outer) side, 2 acyl side, 3 side chain; on linkers, the order of the positions; unused ones are H or OH. Bridge positions count the residues as written; N and C are the ends. Square brackets hold non-standard residues; d marks the D form. Peptide text beside a SMILES is read from it. * marks the point of attachment. hTyr(3S-OH,4S-OH,3'-OSO3H) = N[C@H](C(=O)O)[C@H](O)[C@@H](O)c1ccc(O)c(OS(=O)(=O)O)c1; Orn(4R-OH,5R-OH) = O=C([C@H](C[C@@H](O)[C@@H](O)N[*:3])N[*:1])[*:2]; Pro(3S-OH,4S-Me) = C[C@H]1CN[C@H](C(=O)O)[C@H]1O; X1 = CCCCCOc1ccc(-c2cc(-c3ccc(C(=O)*)cc3)no2)cc1; Gln(3R-OH) = NC(=O)C[C@@H](O)[C@H](N)C(=O)O; Hyp = O=C(O)[C@@H]1C[C@@H](O)CN1
How the values were obtained:
[1] = cited from earlier work
[2] = statement without reference; cited from earlier work
[3] = Population pharmacokinetic model of micafungin in ICU patients; type: in vivo; conditions: human, plasma, iv, 100 mg
Outline: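 ICU adults (n = 20; suspected or proven fungal infection) received 100 mg QD IV over ~1 h. Plasma was sampled on day 3 (±1) pre-dose and 0.5–24 h post start infusion, on day 7 (±1) in six samples to 24 h, and as daily troughs. Drug was measured by UPLC-fluorescence. The model was fitted by FOCE with interaction, with IOV on CL and V and albumin, CVVH and SOFA tested as covariates.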

[4] = cited from earlier work; remark: listed apart in the source
[5] = cited from earlier work; remark: listed apart in the source

Q: For `CCCCCOc1ccc(-c2cc(-c3ccc(C(=O)N[C@H]4C[C@@H](O)[C@@H](O)NC(=O)[C@@H]5[C@@H](O)[C@@H](C)CN5C(=O)[C@H]([C@H](O)CC(N)=O)NC(=O)[C@H]([C@H](O)[C@@H](O)c5ccc(O)c(OS(=O)(=O)O)c5)NC(=O)[C@@H]5C[C@@H](O)CN5C(=O)[C@H]([C@@H](C)O)NC4=O)cc3)no2)cc1` [micafungin] (X1-[Orn(4R-OH,5R-OH)]T[Hyp][hTyr(3S-OH,4S-OH,3'-OSO3H)][Gln(3R-OH)][Pro(3S-OH,4S-Me)]; lactam 1-C), which metabolism [1] is on record?
A: Its metabolism is “only a small fraction is metabolised”.

Q: And the CL ([1]; healthy volunteers)?
A: Its CL is 0.55 L/h.

Q: What about the “V (V 1 and V 2 together)” value ([1]; healthy volunteers) of the same molecule?
A: Its value is 13.9 L.

Q: And the protein binding [2]?
A: Its protein binding is “highly protein bound”.

Q: What about the Vd [3] of the same molecule?
A: The Vd was 21.2 L.

Q: And the tolerability ([4]; doses of 8 mg/kg)?
A: The tolerability was “well tolerated”.

Q: And the tolerability ([4]; therapy with 150–200 mg QD)?
A: Its tolerability is “well tolerated”.

Q: And the solubility in water [5]?
A: Its solubility in water is “freely soluble in water”.

Q: Which “V in critically ill patients compared with healthy volunteers” value [1] does the source give for Anidulafungin here?
A: Its value is “equal”.

Q: With caspofungin as the molecule, how does the “CL and V in critically ill patients compared with healthy volunteers” value [1] read?
A: The value was “identical”.

Source: article PMC5591795 (Clinical Pharmacokinetics, 2017)
